# SENP8 block-1 = blocks human SENP8 cleavage of Nedd8 substrate; Q96LD8; recombinant SENP8, Nedd8 substrate fluorescence; inhibition, % at 20 µM; 360,000 compounds, 0.64% hits; in the data active = inhibition mostly above about 40%, no sharp cut-off; inactive = mostly below about 27%
# SENP6 inh = SENP6 protease inhibition; Q9GZR1; Recombinant SENP6 catalytic domain, aminoluciferin luminescence; inhibition, % at 10 µM; 330,000 compounds, 1.8% hits;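 active = inhibition above about 50% at the single tested dose, limit read from the data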;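 also: plate controls were DMSO wells with enzyme for no effect and DMSO wells lacking enzyme for full effect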
# Target sequence (Q9GZR1 628-1112 limits assumed): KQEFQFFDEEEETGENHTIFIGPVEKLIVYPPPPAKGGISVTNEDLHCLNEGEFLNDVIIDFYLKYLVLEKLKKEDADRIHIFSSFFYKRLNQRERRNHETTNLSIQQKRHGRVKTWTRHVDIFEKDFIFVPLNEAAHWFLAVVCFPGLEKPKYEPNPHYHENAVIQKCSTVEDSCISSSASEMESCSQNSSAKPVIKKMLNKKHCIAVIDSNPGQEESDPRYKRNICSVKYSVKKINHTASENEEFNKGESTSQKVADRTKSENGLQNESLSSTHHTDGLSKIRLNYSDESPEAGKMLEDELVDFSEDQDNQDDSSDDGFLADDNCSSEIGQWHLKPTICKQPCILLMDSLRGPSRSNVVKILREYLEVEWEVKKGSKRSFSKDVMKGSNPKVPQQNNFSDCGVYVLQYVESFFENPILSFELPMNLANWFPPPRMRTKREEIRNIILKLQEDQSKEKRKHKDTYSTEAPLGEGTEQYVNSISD
# HSP90 inh = HSP90 refolding inhibition in rabbit reticulocyte lysate. luciferase refolding luminescence, 3 h. inhibition, % at 5.6 µM. 290,000 compounds, 0.91% hits;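 active = inhibition above the screen-wide mean plus 3 SD, computed separately per campaign, cut at about 16% in these data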;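 also: 0% = DMSO wells and 100% = 60 µM geldanamycin wells; inhibitors lower the luminescence because luciferase stays unfolded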
# SENP1 inh = SENP1 (human) catalytic domain inhibition | recombinant SENP1 catalytic domain, CyPet-SUMO1-YPet FRET cleavage | 360,000 compounds, 0.21% hits | inhibition, % at 10 µM | Q9P0U3 | AID 624204;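 active = inhibition at least 30% at 10 µM, raw YFP signal under a set limit, fluorescence ratio 0.5 to 1.5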;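 also: 0% = enzyme with DMSO and 100% = no enzyme wells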
#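 Assay system – human recombinant His6-tagged SENP1 catalytic domain enzyme · Input – SENP1 enzyme, 20 pM final · Buffer or medium – Tris pH 8 buffer plus EDTA, NaCl, BME, BSA, NP40, catalase · Schedule – 50 min reaction at room temperature · Technique – FRET read of cyan and yellow fluorescence · Control set – no-enzyme wells low, DMSO-plus-enzyme wells high control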
# SENP7 inh = SENP7 protease inhibition; Q9BQF6; recombinant SENP7, Z-RLRGG-aminoluciferin luminescence, 40 min; inhibition, % at 5 µM; 330,000 compounds, 1.5% hits;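 active = inhibition above about 50% at the single test dose, limit read from the data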;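 also: plate controls were DMSO with enzyme for no effect and no enzyme buffer wells for full effect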
# SENP8 block-2 = inhibitors of human SENP8 protease; Q96LD8; purified SENP8, Z-RLRGG-aminoluciferin cleavage, luminescence; inhibition, % at 10 µM; 330,000 compounds, 1.2% hits; AID 2540; in the data active = inhibition above about 50%
# SENP8 confirm = human SENP8 inhibition, confirmed | shares compounds with SENP7 inh | Recombinant SENP8, Z-RLRGG-aminoluciferin luminescence, 60 min | AID 488912 | inhibition, % at 12.5 µM | 6,200 compounds, 40% hits;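 active = mean inhibition across replicates above about 50%, limit read from the data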
# SENP6 confirm = confirmation of human SENP6 protease inhibitors | shares compounds with SENP7 inh | recombinant SENP6, Z-RLRGG-aminoluciferin luminescence | inhibition, % at 12.5 µM | 6,200 compounds, 58% hits | AID 488915
# SENP7 confirm = confirmation of human SENP7 protease inhibitors; shares compounds with SENP7 inh; recombinant SENP7, Z-RLRGG-aminoluciferin luminescence, 40 min; inhibition, % at 12.5 µM; 6,200 compounds, 69% hits
# Casp3 SENP sel = selectivity test for SENP inhibitors: human caspase-3 inhibition. purified caspase-3, Z-DEVD-aminoluciferin luminescence, 60 min. shares compounds with SENP7 inh. 6,200 compounds, 60% hits. AID 488918. inhibition, % at 12.5 µM;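 active = mean inhibition above about 50%, limit read from the data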;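 also: plate controls were enzyme with DMSO for no effect and wells without caspase-3 for full effect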
# Luc interf = counter-screen for SENP inhibitors: luminescence interference; shares compounds with SENP7 inh; Pre-incubated SENP8/Z-RLRGG-aminoluciferin, luciferase luminescence interference; inhibition, % at 12.5 µM; 6,200 compounds, 39% hits; AID 488919;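 active = mean inhibition above about 50% when retested at one dose, limit read from the data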;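 also: plate controls were DMSO wells with completed reaction for no effect and substrate without enzyme for full effect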
# Numbers without * were called inactive; . = no result shown. A selection: hits, their analogues and other compounds. The true share with any hit is near 2.9%.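 The calls were made as follows, unless noted: active = mean inhibition above about 50% in the one-dose retest (limit read from the data); inactive = the rest.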
SMILES,SENP8 block-1,SENP6 inh,HSP90 inh,SENP1 inh,SENP7 inh,SENP8 block-2,SENP8 confirm,SENP6 confirm,SENP7 confirm,Casp3 SENP sel,Luc interf
Cc1ccccc1-c1cc(-c2ccccc2O)on1,-1,91*,-1,1,97*,81*,95*,96*,100*,84*,93*
Cc1cccc2cc(/C=N/Nc3ccc(C(=O)O)cc3)c(Cl)nc12,-32,83*,7,-36,5,77*,88*,90*,89*,72*,21
Cc1cccc(NC(=O)c2cc3ccccc3o2)c1,10,94*,6,1,94*,87*,8,94*,101*,91*,92*
CC(C)(CO)NC(=O)CC1C(=O)NCCN1CC(c1ccccc1)c1ccccc1 (stereo not given),-9,-33,-3,-7,-10,-13,.,.,.,.,.
S=c1nc(-c2ccc(Br)cc2)oc2c1CCCC2,18,10,-2,-7,17,-22,.,.,.,.,.
Fc1ccc2nc3[nH]c4ccccc4c3nc2c1,-211,74*,0,-58,74*,47,8,53*,53*,61*,25
NC(=O)c1ccccc1NC(=O)C1CCCO1 (stereo not given),24,5,1,-1,-2,7,.,.,.,.,.
CCCCCC(=O)Nc1ccc(C2C(=O)c3ccccc3C2=O)cc1,2,-12,-3,0,-5,-7,.,.,.,.,.
N#Cc1ccc(NN=Nc2ccccc2C#N)cc1,13,.,.,0,.,.,.,.,.,.,.
Cc1ccccc1S(=O)(=O)N(C)C[C@@H]1OCc2cn(nn2)CCCC(=O)N([C@H](C)CO)C[C@H]1C,-12,.,.,0,.,.,.,.,.,.,.
O=C(Nc1cccc(C(=O)N2CCOCC2)c1)C1CCCC1,5,.,.,1,.,.,.,.,.,.,.
CN(CC(=O)Nc1ccccc1Cl)C(=O)COC(=O)c1ccccc1[N+](=O)[O-],3,1,.,2,101*,-6,0,4,7,4,-2
O=C(Nc1cccs1)Nc1ccccc1Br,5,50*,-1,-1,40,22,31,46,75*,41,17
CC12CCC(=O)CC1CCC1C2CCC2(C)C1CCC2(O)C(=O)CO (stereo not given),7,.,.,3,.,.,.,.,.,.,.
O=C(CN1C(=O)NC2(CCCC2)C1=O)OCCOc1ccc(Br)cc1,2,8,.,3,-5,9,.,.,.,.,.
c1ccn2c(c1)nc1c2nc2ccccn21,-258,-10,8,-84,7,-9,.,.,.,.,.
CC(C)NC(=O)c1ccc2c3n(nc2c1)-c1ccc(Cl)cc1CO3,-46,24,.,-2,-1,54*,-2,26,62*,44,11
CN(Cc1ccccc1)C(=O)[C@@H]1CCCN1C(=O)[C@@H]1CCCN1C(=O)c1ccccc1,13,.,.,-2,.,.,.,.,.,.,.
COC(=O)c1[nH]c2cccc(Cl)c2c1NC(=O)CN1CCN(CCO)CC1,-17,13,-1,1,101*,1,11,10,0,-4,-3
COCCC(=O)N1CCC(Oc2ccc(C(=O)N3CCCCC3CCO)cc2)CC1 (stereo not given),3,-15,1,1,-3,-2,.,.,.,.,.
O=C(O)c1ccc(C(S(=O)(=O)c2ccccc2)S(=O)(=O)c2ccccc2)cc1,13,.,.,2,.,.,.,.,.,.,.
CC1C(=O)NN=C1C(=O)N/N=C\c1ccc(O)cc1O (stereo not given),8,71*,4,-26,75*,61*,68*,65*,87*,89*,24
O=C(/C=C/Nc1ccccc1C(=O)O)c1cccs1,-51,92*,0,-32,21,82*,4,96*,102*,98*,93*
COc1ccc(/C=C/c2nc3sc4c(c3c(=O)o2)CCC4)cc1,-11,17,5,9,12,9,.,.,.,.,.
C(=C\c1ccccc1)/C=N/N1CCN(c2ccccn2)CC1,18,74*,-2,1,56*,40,39,52*,32,62*,29
SMILES,SENP8 block-1,SENP6 inh,HSP90 inh,SENP1 inh,SENP7 inh,SENP8 block-2,SENP8 confirm,SENP6 confirm,SENP7 confirm,Casp3 SENP sel,Luc interf
CCOc1cc(C2NN=C(c3ccccc3)S2)ccc1OCc1ccccc1Cl (stereo not given),-279,66*,-5,1,8,42,53*,48,84*,69*,58*
CN(C)c1ccc(N/C=C/C(=O)c2ccccc2)cc1,28,96*,3,68,102*,95*,70*,94*,100*,97*,28
CCC1(C)N=C(c2ccc3c(c2)OCO3)CC(c2ccccc2O)N1 (stereo not given),-151,91*,-4,-6,2,78*,82*,46,13,48,63*
O=C(CSc1ccc(S(=O)(=O)N2CCOCC2)cn1)Nc1ccc(F)c(F)c1,-1,-6,.,-1,-5,-11,.,.,.,.,.
O=C(/C=C/Nc1ccc(Oc2ccccc2)cc1)c1ccco1,-241,95*,0,-20,98*,95*,32,98*,102*,95*,19
O=C(Nc1cccc([N+](=O)[O-])c1)c1ccncc1,9,1,-3,0,-7,-4,.,.,.,.,.
Cc1occc1C(=O)N/N=C/c1ccc(Br)s1,2,88*,1,1,88*,81*,-8,78*,95*,89*,53*
O=C(OCc1csc(-c2ccccc2)n1)c1ccccc1O,12,92*,-5,2,91*,88*,86*,92*,99*,82*,40
Cc1ccc(C)c(N=Nc2nc3ccccc3n2C)c1,21,79*,11,4,87*,65*,90*,84*,100*,63*,94*
COc1cc(CNC(=O)c2ccc3oc(C(C)C)nc3c2)cc(OC)c1,7,-20,1,-2,-19,-9,.,.,.,.,.
CCOc1ccc(CCNC(=O)C2CCCN(S(=O)(=O)N3CCCCC3)C2)cc1OCC (stereo not given),0,.,.,0,.,.,.,.,.,.,.
CCN(CC)c1ccc(N=Nc2nn(C)c(C)c2[N+](=O)[O-])cc1,38,78*,0,4,63*,54*,-17,-7,19,10,-2
COc1ccc(/C=N/Nc2cc(N(C)C)nc(N(C)C)n2)cc1,-6,80*,1,0,72*,17,38,82*,81*,-2,-5

# Source: PubChem (several laboratories)
